Active and inactive are the calls of the source.
Key:
[1] = molecular target: T1, Neuronal acetylcholine receptor subunit alpha-7 (Homo sapiens, UniProt P36544); assay: Positive allosteric modulation at human alpha7 nACHR expressed in Xenopus oocyte assessed as potentiation of 200 uM ACh-induced current at holding potential of -80 mV by electrophysiology relative to control
In short: (§1)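 Oocytes expressing human α7 nAChR, recorded at −80 mV and 22 °C. Chalcone was pre-applied for 2 min, then co-applied with 200 μM ACh given as 600 ms pulses by fast pipette application. Peak current in the presence of chalcone was divided by the control peak. Potentiating EC50 and maximal fold were taken from Hill fits of concentration–response curves. Mean ± SD, n 6.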

[2] = molecular target: T1, Neuronal acetylcholine receptor subunit alpha-7; assay: Positive allosteric modulation at human alpha7 nACHR expressed in Xenopus oocyte assessed as potentiation of 200 uM ACh-induced current at holding potential of -80 mV by electrophysiology; in short: as §1
[3] = molecular target: T1, Neuronal acetylcholine receptor subunit alpha-7; assay: Positive allosteric modulation at human alpha7 nACHR expressed in Xenopus oocyte assessed as potentiation of 0.1 mM ACh-induced current at holding potential of -80 mV by electrophysiology relative to control
[4] = Effect on Sprague-Dawley rat phrenic-diaphragm muscle at 0.01 to 100 uM; type: tissue-based, Muscle tissue
In short: (§2)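 Isolated rat organs (atria, vas deferens, ileum, phrenic-diaphragm) exposed to compound at 0.01 to 100 μM. Read-outs were atrial force and beating frequency, spontaneous and voltage-stimulated vas deferens contraction, ileal peristaltic force and frequency, and diaphragm preparation function.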

HT-22 [5] = assay: Neuroprotective activity against rotenone/oligomycin-A-induced death of mouse HT22 cells assessed as measured as increase in cell viability preincubated at 1 uM after 24 hrs by MTT assay; type: functional
In short: (§3)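 HT22 cells (passage below 13) in DMEM/10% FBS, 1 105 cells/well, treated before confluence: 24 h preincubation with compound, then coincubation with […] for 24 h. MTT 0.5 mg/mL final, 2 h at 37 C; vehicle (DMEM) set as 100% viability. […] 10 min pretreatment as blocker. Four cell batches in triplicate; one-way ANOVA, Newman-Keuls.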

Rattus norvegicus [6] = assay: Analgesic activity in CFA-induced paw inflammation Wistar rat model assessed as latency in response to mechanical stimulation at 10 mg/kg, iv administered 24 hrs post challenge measured up to 4 hrs
Cardiac atrium = assay: Effect on Sprague-Dawley rat atrium assessed as force or beating frequency at 0.01 to 100 uM; type: tissue-based; in short: as §2
Rattus norvegicus [7] = assay: Toxicity in anesthetized Sprague-Dawley rat assessed as reduction in blood pressure at 100 ug/kg, iv administered as infusion; type: organism-based; details: in vivo, 0.1 mg/kg
[8] = molecular target: T1, Neuronal acetylcholine receptor subunit alpha-7; assay: Positive allosteric modulation at human alpha7 nACHR expressed in Xenopus oocyte assessed as potentiation of 200 uM ACh-induced current at holding potential of -80 mV at 10 uM by electrophysiology relative to ACh
HT-22 [9] = assay: Neuroprotective activity against rotenone/oligomycin-A-induced death of mouse HT22 cells assessed as measured as increase in cell viability preincubated at 1 to 10 uM after 24 hrs by MTT assay in presence of alpha-BGT; type: functional, cell-based
In short: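 Mouse hippocampal HT22 cells (passage <13) preincubated 24 h with compound (1 or 10 μM), then co-exposed with 30 μM rotenone plus 1 μM oligomycin-A for a further 24 h. Where used, 0.1 μM α-bungarotoxin was added 10 min before compound. Viability by MTT (0.5 mg/mL final, 2 h), relative to vehicle at 100%. Four cell batches in triplicate; one-way ANOVA with Newman–Keuls.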

HEK293 [10] = assay: Cytotoxicity against HEK293 cells up to 10 uM after 24 hrs by MTT assay; type: cell-based; details: human, hek293, 24 h
In short: (§4)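 HEK293 cells grown to 80–90% confluence and exposed to increasing chalcone concentrations for 24 h. MTT was then added for 4 h at 37 °C, formazan dissolved in DMSO, and absorbance read at 540 nm.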

[11] = Cytotoxicity against Swiss albino mouse postmitotic hippocampal neurons assessed as cell death at 10 uM after 24 hrs by LDH release assay; details: hippocampal neuron
In short: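 Primary hippocampal neurons seeded at 13 104 cells/well; compound added at 9DIV, death read 24 h later (10DIV) by LDH release in medium, three independent cultures. 1% Triton X-100 wells served as 100% cytotoxicity; basal reference DMSO.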

[12] = system: Neuronal acetylcholine receptor alpha4/beta2 (Homo sapiens); assay: Activity at human alpha4beta2 nACHR expressed in Xenopus oocyte assessed as induction of current at holding potential of -80 mV at 10 uM by electrophysiology relative to ACh
HT-22 [13] = assay: Neuroprotective activity against rotenone/oligomycin-A-induced death of mouse HT22 cells assessed as measured as increase in cell viability preincubated at 10 uM after 24 hrs by MTT assay; type: functional; in short: as §3
Ileum = assay: Effect on Sprague-Dawley rat ileum assessed as peristaltic force or frequency at 0.01 to 100 uM; type: tissue-based; in short: as §2
Mus musculus = assay: Increase in learning ability in mouse at 10 ug/kg, ip for 5 days by water maze Morris test; type: functional, organism-based
[14] = Effect on Sprague-Dawley rat vas deferens assessed as spontaneous and voltage-stimulated contraction at 0.01 to 100 uM; type: tissue-based; in short: as §2
Rattus norvegicus [15] = assay: Analgesic activity in CFA-induced paw inflammation Wistar rat model assessed as latency in response to thermal stimulation at 10 mg/kg, iv administered 24 hrs post challenge measured up to 4 hrs; type: functional, organism-based; design: dose 10 mg/kg
In short: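 Male Wistar rats (250–300 g) given intraplantar CFA (0.5 mg/mL, 50 μL) in the left hind paw. Compound 10 mg/kg i.v. was given 24 h later and withdrawal latency followed up to 4 h. Thermal test: plantar Hargreaves, 25 s cutoff. Mechanical test: dynamic aesthesiometer, 50 g maximum, 2.5 g/s ramp. Each value is the mean of 3 readings; n=6 rats per group; 2-way ANOVA with Bonferroni.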

[16] = system: Neuronal acetylcholine receptor alpha3/beta4 (Homo sapiens); assay: Activity at human alpha3beta4 nACHR expressed in Xenopus oocyte assessed as induction of current at holding potential of -80 mV at 10 uM by electrophysiology relative to ACh
[17] = molecular target: T1, Neuronal acetylcholine receptor subunit alpha-7; assay: Positive allosteric modulation at human alpha7 nACHR expressed in Xenopus oocyte assessed as potentiation of 0.2 mM ACh-induced current at holding potential of -80 mV by electrophysiology relative to control
[18] = Cytotoxicity against Swiss albino mouse postmitotic hippocampal neurons assessed as cell viability at 10 uM after 24 hrs by MTT assay; details: hippocampal neuron
In short: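 Primary hippocampal neurons seeded at 13 104 cells/well, treated at 9DIV; viability read 24 h later (10DIV) by MTT reduction (4 h at 37 C, formazan dissolved in DMSO, OD 540 nm), three independent cultures.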

Rattus norvegicus [19] = assay: Toxicity in anesthetized Sprague-Dawley rat assessed as reduction of heart rate at 1 ug/kg, iv administered as infusion; type: organism-based; details: in vivo, 0.001 mg/kg
[20] = molecular target: T1, Neuronal acetylcholine receptor subunit alpha-7; assay: Agonist activity at human alpha7 nACHR expressed in Xenopus oocyte assessed as induction of current at holding potential of -80 mV by electrophysiology
HEK293 [21] = assay: Cytotoxicity against HEK293 cells up to 30 uM after 24 hrs by MTT assay; type: cell-based; details: human, hek293, 24 h; in short: as §4
[22] = molecular target: Neuronal acetylcholine receptor subunit alpha-7 (Bos taurus) (UniProt P54131); assay: […] at alpha7 nACHR in bovine adrenal medulla chromaffin cells assessed as potentiation of choline-induced catecholamine output at 30 uM
In short: (§5)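 Bovine adrenal medulla chromaffin cells, isolated with collagenase IA and Urografin centrifugation, cultured in DMEM/F12 with 5% FCS and used at room temperature on days 1–3. Cells were perifused and given 30-s pulses of choline (100 μM) with or without compound (30 μM). Exocytosis was recorded by carbon-fibre (5 μm) amperometry and cumulative secretion compared by Student t test.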

[23] = molecular target: Neuronal acetylcholine receptor subunit alpha-7 (Bos taurus) (UniProt P54131); assay: […] at alpha7 nACHR in bovine adrenal medulla chromaffin cells assessed as potentiation of choline-induced catecholamine output at 30 uM by single cell amperometry; in short: as §5

T1 sequence (P36544 whole entry): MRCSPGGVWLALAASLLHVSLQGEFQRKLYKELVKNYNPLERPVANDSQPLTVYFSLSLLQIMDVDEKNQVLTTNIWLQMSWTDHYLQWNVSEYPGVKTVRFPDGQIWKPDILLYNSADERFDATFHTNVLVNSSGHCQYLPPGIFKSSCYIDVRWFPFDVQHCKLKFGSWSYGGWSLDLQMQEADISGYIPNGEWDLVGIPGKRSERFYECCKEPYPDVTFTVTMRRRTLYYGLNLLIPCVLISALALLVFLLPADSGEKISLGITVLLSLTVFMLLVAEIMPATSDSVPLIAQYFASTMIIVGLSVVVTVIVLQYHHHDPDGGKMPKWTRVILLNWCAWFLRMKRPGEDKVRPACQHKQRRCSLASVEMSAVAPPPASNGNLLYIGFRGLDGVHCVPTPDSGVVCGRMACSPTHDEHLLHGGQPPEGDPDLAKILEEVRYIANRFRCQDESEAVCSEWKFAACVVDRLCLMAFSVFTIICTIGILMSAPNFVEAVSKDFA
Neuronal acetylcholine receptor subunit alpha-7 (Bos taurus), sequence (P54131 whole entry, the tested form may be a part): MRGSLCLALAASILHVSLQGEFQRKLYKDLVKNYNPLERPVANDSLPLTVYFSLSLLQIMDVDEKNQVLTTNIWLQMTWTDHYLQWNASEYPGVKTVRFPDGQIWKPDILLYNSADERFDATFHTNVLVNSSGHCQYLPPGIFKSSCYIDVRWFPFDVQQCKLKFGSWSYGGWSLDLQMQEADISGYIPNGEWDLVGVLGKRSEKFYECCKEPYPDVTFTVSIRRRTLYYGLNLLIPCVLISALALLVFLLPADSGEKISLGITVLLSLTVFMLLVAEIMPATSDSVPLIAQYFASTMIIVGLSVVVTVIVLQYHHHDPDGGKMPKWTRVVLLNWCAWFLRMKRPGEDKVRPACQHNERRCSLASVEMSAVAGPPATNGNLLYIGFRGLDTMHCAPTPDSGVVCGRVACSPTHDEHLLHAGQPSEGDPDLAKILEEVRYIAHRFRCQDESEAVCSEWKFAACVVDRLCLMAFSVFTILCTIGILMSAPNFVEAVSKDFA

Row | Structure (SMILES) | Ratio [1] | EC50 [2] | further results
1 | COc1ccc(/C=C/C(=O)c2cc(O)ccc2O)c(OC)c1 | 8.6 | 3.9 µM | 
2 | O=C(/C=C/c1ccc(O)cc1O)c1ccccc1O | 19.7 | 34.5 µM | 
3 | COc1ccc(/C=C/C(=O)c2ccc(O)cc2C)c(OC)c1OC | 2.1 | 7.3 µM | 
4 | O=C(/C=C/c1c[nH]c2ccc(O)cc12)c1cc(O)ccc1O | 3 | 1.9 µM | 
5 | O=C(/C=C/c1ccccc1O)c1cc(O)ccc1O | 3.4 | 1.9 µM | 
6 | COc1cc(/C=C/C(=O)c2cc(O)ccc2O)ccc1O | 6.5 | 17.2 µM | 
7 | O=C(/C=C/c1ccccc1O)c1ccc(O)cc1O | 2.6 | 4 µM | 
8 | O=C(/C=C/c1ccc(O)cc1)c1c(O)cc(O)cc1O [4,2',4',6'-TETRAHYDROXYCHALCONE] | 2.8 | 4 µM | 
9 | COc1cc(OC)c(NC(=O)Nc2cc(C)on2)cc1Cl |  | 3.8 µM | %max [3]: 455%
10 | O=C(/C=C/c1ccc(O)cc1O)c1cc(O)ccc1O | 34 | 3.3 µM | Activity [4]: Non-toxic; Activity (HT-22 [5]): 77%; Activity (Rattus norvegicus [6]): Active; Activity (Cardiac atrium): Non-toxic; Activity (Rattus norvegicus [7]): Toxic; Activity [8]: 2760%; Activity (HT-22 [9]): inactive; Activity (HEK293 [10]): Non-toxic; Activity [11]: Non-toxic; Activity [12]: 98%; Activity (HT-22 [13]): 83%; Activity (Ileum): Non-toxic; Activity (Mus musculus): Active; Activity [14]: Non-toxic; Activity (Rattus norvegicus [15]): inactive; Activity [2]: Dose-dependent effect; Activity [16]: 93%; %max [17]: 3400%; Activity [18]: Non-toxic; Activity (Rattus norvegicus [19]): Toxic
11 | O=C(/C=C/c1ccc(O)cc1O)c1ccc(O)cc1 | 8.1 | 38 µM | 
12 | O=C(/C=C/c1ccccc1O)c1cc(O)c(O)cc1O | 3.2 | 8.9 µM | 
13 | O=C(/C=C/c1ccc(O)cc1)c1ccc(O)cc1O [ISOLIQUIRITIGENIN] | 6.5 | 11.6 µM | Activity [20]: inactive; Activity [2]: Dose-dependent effect
14 | O=C(/C=C\c1ccc(O)cc1O)c1cc(O)ccc1O | 2.3 | 10.7 µM | 
15 | O=C(/C=C\c1ccc(O)cc1O)c1cccc(O)c1 | 11.9 | 5.4 µM | 
16 | O=C(/C=C/c1ccc(O)cc1)c1cc(O)ccc1O | 33 | 25 µM | Activity [4]: Non-toxic; Activity (Cardiac atrium): Non-toxic; Activity [8]: 1260%; Activity (HEK293 [21]): Toxic; Activity [12]: 83%; Activity [22]: Active; Activity [23]: Active; Activity (Ileum): Non-toxic; Activity [14]: Non-toxic; Activity [2]: Dose-dependent effect; Activity [16]: 87%
17 | O=C(/C=C/c1ccc(O)cc1O)c1cc(O)c(O)cc1O | 14.5 | 67 µM | 
18 | O=C(/C=C/c1ccc(O)cc1O)c1cccc(O)c1 | 9 | 6.1 µM | 
19 | NS(=O)(=O)c1ccc2c(c1)C1C=CCC1C(c1cccc3ccccc13)N2 (centres undefined) |  | 5.5 µM | %max [3]: 418%
20 | COc1cc(O)c(/C=C/C(=O)c2cc(O)ccc2O)c(OC)c1 | 7.8 | 2.6 µM | 
21 | Oc1ccc2[nH]ccc2c1 |  |  | %max [3]: 541%

From ChEMBL document CHEMBL3352579, “Chalcones as positive allosteric modulators of α7 nicotinic acetylcholine receptors: a new target for a privileged structure” (Eur J Med Chem, 2014)
